Data set [1] in a line: folding enthalpy; higher = less favourable; fluorescence melt of hairpins on a sequencing array, two-state fit. To be noted: sodium 0.088 M. A digest of the protocol: (§1)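 Folding enthalpy and melting temperature come from bootstrapped two-state fits to Cy3 fluorescence of library hairpins carrying annealed Cy3 and quencher oligos on a sequenced MiSeq flow cell. Imaging was done in 50 mM Na-HEPES pH 8.0, 25 mM NaCl, stepping by 2.5 °C up to 60 °C, and signals were normalised to pre-quench Cy3 and to control constructs. Results of four replicates were combined by inverse variance, and fitted temperatures were raised by 9.35 °C to match UV melts.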

Data set [2] can be described thus: melting temperature; fluorescence melt of hairpins on a sequencing array, two-state fit, raised by 9.35 °C to match UV melts. To be noted: sodium 0.088 M. A digest of the protocol:
as §1

AACACGAAAGTGTT (((((....))))): the folding enthalpy in data set [1] was -18.9 kcal/mol. Further, the Tm in data set [2] was 56.8 °C.
The corresponding values for AACGGGAAACCGTT (((((....))))) are -18.5 kcal/mol and 50.6 °C.
For AACTCGAAAGAGTT (((((....))))) the same measures were -17.7 kcal/mol and 50.7 °C.
For AATTGGAAACAATT (((((....))))) the same measures were -11.3 kcal/mol and 31.6 °C.
For ACAATGAAAATTGT (((((....))))), in data set [1], the folding enthalpy was -11.1 kcal/mol. In data set [2], the Tm amounted to 34.8 °C.
The corresponding values for ACACAGAAATGTGT (((((....))))) are -14.7 kcal/mol and 45.9 °C.
For ACCAGGAAACTGGT (((((....))))) the same measures were -21.4 kcal/mol and 49.2 °C.
The corresponding values for ACCGTGAAAACGGT (((((....))))) are -17 kcal/mol and 55.4 °C.
With ACGGAGAAATCCGT (((((....))))), the folding enthalpy in data set [1] is -19 kcal/mol. In addition, in data set [2], the Tm worked out at 49.2 °C.
The corresponding values for ACTAGGAAACTAGT (((((....))))) are -13.9 kcal/mol and 37.9 °C.
For ACTCAGAAATGAGT (((((....))))) the same measures were -22 kcal/mol and 36.7 °C.
In the case of ACTGGGAAACCAGT (((((....))))), the folding enthalpy in data set [1] was -15.9 kcal/mol. The Tm in data set [2] came out at 47.6 °C.
The corresponding values for AGAAGCAGAAATGGTTCT ((((.((....)).)))) are -27.4 kcal/mol and 34.5 °C.
The corresponding values for AGACAGAAATGTCT (((((....))))) are -15.8 kcal/mol and 41.7 °C.
The corresponding values for AGAGTGAAAACTCT (((((....))))) are -16.6 kcal/mol and 40.8 °C.
Regarding AGATTGAAAAATCT (((((....))))), the folding enthalpy in data set [1] was -10.8 kcal/mol. For the same sequence, in data set [2], the Tm was determined as 28.9 °C.
For AGCGTGAAAACGCT (((((....))))) the same measures were -18.5 kcal/mol and 65.6 °C.
The corresponding values for AGCTCGAAAGAGCT (((((....))))) are -20.8 kcal/mol and 68.6 °C.
For AGCTGGAAACAGCT (((((....))))) the same measures were -23.3 kcal/mol and 54.3 °C.
As for AGGCTGAAAAGCCT (((((....))))), the folding enthalpy in data set [1] is -16.9 kcal/mol. The Tm in data set [2] is 62.6 °C.
For AGGTGGAAACACCT (((((....))))) the same measures were -19.2 kcal/mol and 52.6 °C.
Consider AGTAACTGAAAAGTTACT (((((((....))))))), for which the folding enthalpy in data set [1] was -32.3 kcal/mol. Further, the Tm in data set [2] amounted to 51.6 °C.
The corresponding values for AGTATGAAAATACT (((((....))))) are -15.2 kcal/mol and 32 °C.
For AGTCAGAAATGACT (((((....))))) the same measures were -18.9 kcal/mol and 43.3 °C.
The corresponding values for ATCATGAAAATGAT (((((....))))) are -13.8 kcal/mol and 38.5 °C.
As for ATCCTGAAAAGGAT (((((....))))), the folding enthalpy in data set [1] was -18.9 kcal/mol. The Tm in data set [2] was 45.2 °C.
Turning to ATGACGAAAGTCAT (((((....))))), in data set [1], the folding enthalpy was -19.1 kcal/mol. In data set [2], the Tm was 56.8 °C.
For ATGCTGAAAAGCAT (((((....))))) the same measures were -18.6 kcal/mol and 50.8 °C.
For ATGTGGAAACACAT (((((....))))) the same measures were -20.3 kcal/mol and 46.1 °C.
For CAACGGAAACGTTG (((((....))))) the same measures were -25.9 kcal/mol and 52.6 °C.
CAAGCAGAAATGGTTG (((.((....)).))): the folding enthalpy in data set [1] is -19.3 kcal/mol. Also, the Tm in data set [2] was 33.6 °C.
For CAATCCGAAAGGCTTG (((.((....)).))) the same measures were -17 kcal/mol and 34.7 °C.
For CAATTGAAAAATTG (((((....))))) the same measures were -13.6 kcal/mol and 35.6 °C.
For CACAGGAAACTGTG (((((....))))) the same measures were -21 kcal/mol and 50.2 °C.
Consider CACCTGAAAAGGTG (((((....))))), for which the folding enthalpy in data set [1] is -23.8 kcal/mol. Also, in data set [2], the Tm is 54.4 °C.
For CACGTGAAAACGTG (((((....))))) the same measures were -24.9 kcal/mol and 58.6 °C.
For CACTTGAAAAAGTG (((((....))))) the same measures were -21.2 kcal/mol and 43.6 °C.
The corresponding values for CAGCAGAAATGCTG (((((....))))) are -25.6 kcal/mol and 53 °C.
On to CAGGGGAAACCCTG (((((....))))), for which the folding enthalpy in data set [1] is -23.2 kcal/mol. Besides, in data set [2], the Tm stood at 52.5 °C.
For the sequence CAGTGGAAACACTG (((((....))))), the folding enthalpy in data set [1] is -23 kcal/mol. For the same sequence, the Tm in data set [2] was determined as 51.7 °C.
The corresponding values for CATATGAAAATATG (((((....))))) are -11.8 kcal/mol and 32.2 °C.
For CATGGGAAACCATG (((((....))))) the same measures were -22.3 kcal/mol and 47.8 °C.
For CATGTGAAAACATG (((((....))))) the same measures were -23.3 kcal/mol and 47.2 °C.
CCAACGAAAGTTGG (((((....))))): the folding enthalpy in data set [1] was -25.4 kcal/mol. Besides, the Tm in data set [2] worked out at 58 °C.
For CCAGGGAAACCTGG (((((....))))) the same measures were -20.6 kcal/mol and 53 °C.
For CCCAGGAAACTGGG (((((....))))) the same measures were -20.4 kcal/mol and 54.3 °C.
The corresponding values for CCCATGAAAATGGG (((((....))))) are -20.9 kcal/mol and 51.2 °C.
Regarding CCCCTGAAAAGGGG (((((....))))), the folding enthalpy in data set [1] was -25.4 kcal/mol. Moreover, the Tm in data set [2] is 57.2 °C.
For CCGAGGAAACTCGG (((((....))))) the same measures were -23.9 kcal/mol and 55.9 °C.
For CCGATGAAAATCGG (((((....))))) the same measures were -21.4 kcal/mol and 55.6 °C.
Turning to CCGTAGAAATACGG (((((....))))), the folding enthalpy in data set [1] is -17.8 kcal/mol. In addition, in data set [2], the Tm is 47.3 °C.
The corresponding values for CCTAAGAAATTAGG (((((....))))) are -8.08 kcal/mol and 28.1 °C.
Consider CCTACGAAAGTAGG (((((....))))), for which the folding enthalpy in data set [1] is -20.4 kcal/mol. The Tm in data set [2] was 57 °C.
For CCTCTGAAAAGAGG (((((....))))) the same measures were -20.4 kcal/mol and 48.7 °C.
CGAAACGGAAACGTGTCG (((.(((....))).))): in data set [1], the folding enthalpy is -31.5 kcal/mol. In addition, the Tm in data set [2] was 47.5 °C.
Consider CGAAAGCGGAAACGCTCG (((..(((....)))))), for which the folding enthalpy in data set [1] is -18.2 kcal/mol. Besides, in data set [2], the Tm came out at 43.5 °C.
The corresponding values for CGAAATCGGAAACGATCG (((..(((....)))))) are -22.6 kcal/mol and 34 °C.
The corresponding values for CGAACCGGAAACGGATCG (((.(((....))).))) are -27.6 kcal/mol and 51.6 °C.
The corresponding values for CGAACGGAAACGTATTCG ((((((....)))..))) are -17.7 kcal/mol and 29.1 °C.
Turning to CGAACGGAAACGTCCTCG ((((((....)))..))), the folding enthalpy in data set [1] is -11.4 kcal/mol. Moreover, the Tm in data set [2] stood at 26.2 °C.
With CGAACGGAAACGTCTCG ((((((....))).))), the folding enthalpy in data set [1] was -29.3 kcal/mol. Also, the Tm in data set [2] was found to be 36.8 °C.
The corresponding values for CGAACGGAAACGTGATCG ((((((....)))..))) are -19.6 kcal/mol and 28.6 °C.
The corresponding values for CGAACGGAAACGTTGTCG ((((((....)))..))) are -14.1 kcal/mol and 36.3 °C.
For the sequence CGAACGGAAACGTTTCG ((((((....))).))), the folding enthalpy in data set [1] is -26.2 kcal/mol. Also, the Tm in data set [2] was 46.1 °C.
The corresponding values for CGAACGGAAACGTTTTCG ((((((....)))..))) are -16.3 kcal/mol and 30.4 °C.
The corresponding values for CGAAGCGGAAACGCGTCG (((.(((....))).))) are -29.1 kcal/mol and 55.1 °C.
Regarding CGACAACGGAAACGTTCG (((..(((....)))))), the folding enthalpy in data set [1] was -14.3 kcal/mol. In addition, the Tm in data set [2] worked out at 35.9 °C.
The corresponding values for CGACCCCGGAAACGGTCG (((..(((....)))))) are -21.3 kcal/mol and 44.4 °C.
For CGACCGGAAACGGATCG ((((((....))).))) the same measures were -33.3 kcal/mol and 48.5 °C.
With CGACCGGAAACGGATTCG ((((((....)))..))), the folding enthalpy in data set [1] is -16.2 kcal/mol. In data set [2], the Tm turned out to be 33.6 °C.
For CGACCGGAAACGGCTTCG ((((((....)))..))) the same measures were -17 kcal/mol and 28.5 °C.
In the case of CGACCGGAAACGGGTCG ((((((....))).))), in data set [1], the folding enthalpy was -32.4 kcal/mol. The Tm in data set [2] amounted to 56.9 °C.
For CGACGACGGAAACGTTCG (((..(((....)))))) the same measures were -14.5 kcal/mol and 36.9 °C.
CGACGCGGAAACGCTTCG (((.(((....))).))): the folding enthalpy in data set [1] was -33.6 kcal/mol. In data set [2], the Tm worked out at 50.5 °C.
For CGACGGCGGAAACGCTCG (((..(((....)))))) the same measures were -15.4 kcal/mol and 38.3 °C.
For CGACTCGGAAACGAATCG (((.(((....))).))) the same measures were -33.6 kcal/mol and 41.9 °C.
As for CGAGACCGGAAACGGTCG (((..(((....)))))), the folding enthalpy in data set [1] was -23.4 kcal/mol. In addition, the Tm in data set [2] stood at 57.1 °C.

Source of the values: the array DNA melting data of Ke et al. (doi:10.1101/2024.01.08.574731).
